Assay results reported in ChEMBL document CHEMBL3407469, “Development of benzimidazole derivatives to inhibit HIV-1 replication through protecting APOBEC3G protein” (Eur J Med Chem, 2015).

Tests used:
[1] = system: 293T; assay: Inhibition of full-length X4 tropic HIV-1 clone pNL4-3 Vif/human APOBEC3G complex transfected in human 293T cells measured at 50 uM after 48 hrs by GFP-based fluorescence assay relative to control; format: cell-based
How it was run: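 This was the primary screen in 293T cells co-transfected with HA-Vif and A3G-GFP plasmids (Lipofectamine 2000) and given a single compound concentration. DMSO-only wells and A3G-GFP-only transfected wells served as controls. GFP was read after 48 h. A3G-GFP MFI fold change was scored as −, none or <1; +, 1–2; ++, 2–3; +++, >3.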

[2] = system: Human immunodeficiency virus 1; assay: Antiviral activity against X4 tropic HIV-1 clone pNL4-3 infected in H9 cells assessed as reduction in p24 antigen after 4 days by ELISA; format: functional, organism-based; conditions: Human immunodeficiency virus 1, pNL4-3, H9, 96 h
[3] = Cytotoxicity against human H9 cells by MTS assay; format: cell-based

SMILES	fold change (FC) [1]	IC50 [2]	CC50 [3]
N#C/C(=C\c1ccc(-n2ccnc2)cc1)c1nc2ccccc2[nH]1	< 1	> 50 µM	> 50 µM
CCN(CC)c1ccc(/C=C(\C#N)c2nc3cc(C(=O)OC)ccc3[nH]2)cc1	2	1.68 µM	> 50 µM
CCN(CC)c1ccc(/C=C(\C#N)c2nc3cc(Cl)c(Cl)cc3[nH]2)cc1	> 3	1.25 µM	> 50 µM
CCN(CC)c1ccc2cc(-c3nc4ccccc4[nH]3)c(=O)oc2c1	> 3	0.24 µM	> 50 µM
CC(=O)Nc1ccc(/C=C(\C#N)c2nc3ccccc3[nH]2)cc1	< 1	> 50 µM	> 50 µM
Cc1ccc(/C=C(\C#N)c2nc3ccccc3[nH]2)cc1	< 1	> 50 µM	> 50 µM
CCN(CCO)c1ccc(/C=C(\C#N)c2nc3ccccc3[nH]2)cc1	1	6.11 µM	> 50 µM
CCN(CC)c1ccc(/C=C(\C#N)c2nc3cc(C(=O)O)ccc3[nH]2)cc1	2	> 50 µM	> 50 µM
N#C/C(=C\c1ccc2[nH]ncc2c1)c1nc2ccccc2[nH]1	2	0.36 µM	> 50 µM
COc1ccc(/C=C(\C#N)c2nc3ccccc3[nH]2)cc1OC	1	> 50 µM	> 50 µM
N#C/C(=C\c1ccc(N2CCOCC2)cc1)c1nc2ccccc2[nH]1	> 3	> 50 µM	> 50 µM
CCN(CC)c1cccc(/C=C(\C#N)c2nc3ccccc3[nH]2)c1	< 1	> 50 µM	> 50 µM
CCN(CC)c1ccc(/C=C(\C#N)c2nc3ccccc3s2)cc1	> 3	5.92 µM	> 50 µM
CCN(CC)c1ccc(/C=C(\C#N)c2nc3cc(SC)ccc3[nH]2)cc1	2	0.75 µM	> 50 µM
N#C/C(=C\c1ccc2[nH]ccc2c1)c1nc2ccccc2[nH]1	> 3	0.72 µM	> 50 µM
CN1CCN(c2ccc(/C=C(\C#N)c3nc4ccccc4[nH]3)cc2)CC1	< 1	> 50 µM	> 50 µM
CCCN(CCC)c1ccc(/C=C(\C#N)c2nc3ccccc3[nH]2)cc1	2	1.09 µM	> 50 µM
CS(=O)(=O)c1ccc(/C=C(\C#N)c2nc3ccccc3[nH]2)cc1	< 1	> 50 µM	> 50 µM
CCN(CC)c1ccc(/C=C(\C#N)c2nc3ccncc3[nH]2)cc1	2	7.3 µM	> 50 µM
CCN(CC)c1ccc(/C=C(\C#N)c2nc3cc(OC(F)(F)F)ccc3[nH]2)cc1	> 3	1.35 µM	> 50 µM
CCN(CC)c1ccc(/C=C(\C#N)c2nc3cc(OC)ccc3[nH]2)cc1	2	4.42 µM	> 50 µM
N#C/C(=C\c1ccc(C(=O)O)cc1)c1nc2ccccc2[nH]1	< 1	> 50 µM	> 50 µM
COc1cc(OC)c(OC)cc1/C=C(\C#N)c1nc2ccccc2[nH]1	1	> 50 µM	> 50 µM
CCN(CC)c1ccc(/C=C(\C#N)c2nc3ccccc3n2C)cc1	< 1	> 50 µM	> 50 µM

SMILES	fold change (FC) [1]	IC50 [2]	CC50 [3]
COc1cc(/C=C(\C#N)c2nc3ccccc3[nH]2)cc(OC)c1OC	1	> 50 µM	> 50 µM
COc1ccc(/C=C(\C#N)c2nc3ccccc3[nH]2)cc1	2	2.85 µM	> 50 µM
CCN(CC)c1ccc(/C=C(\C#N)c2nc3cc(C(C)(C)C)ccc3[nH]2)cc1	> 3	1.04 µM	> 50 µM
CCN(CC)c1ccc(/C=C(\C#N)c2nc3ccccc3n2C2CC2)cc1	< 1	> 50 µM	> 50 µM
CCN(CC)c1ccc(/C=C(\C#N)c2nc3ccccc3n2CC)cc1	< 1	> 50 µM	> 50 µM
CCc1ccc(/C=C(\C#N)c2nc3ccccc3[nH]2)cc1	< 1	> 50 µM	> 50 µM
CCN(CC)c1ccc(CC(C#N)c2nc3ccccc3[nH]2)cc1 (stereo unspecified)	< 1	> 50 µM	> 50 µM
N#C/C(=C\c1ccc(-c2ccccc2)cc1)c1nc2ccccc2[nH]1	< 1	> 50 µM	> 50 µM
COc1cc(/C=C(\C#N)c2nc3ccccc3[nH]2)ccc1N(C)C	1	0.29 µM	> 50 µM
CCN(CC)c1ccc(/C=C(\C#N)c2nc3cc(C)c(C)cc3[nH]2)cc1	> 3	1.64 µM	> 50 µM
CN(C)c1ccc(/C=C(\C#N)c2nc3ccccc3[nH]2)cc1	2	0.51 µM	> 50 µM
CCN(CC)c1ccc(/C=C(\C#N)c2nc3cc(N(C)C)ccc3[nH]2)cc1	1	2.68 µM	> 50 µM
CN(C)c1ccc(/C=C(\C#N)c2nc3ccccc3[nH]2)c(O)c1	> 3	> 50 µM	> 50 µM
CCN(CC)c1ccc(/C=C(\C#N)c2nc3cc(Cl)ccc3[nH]2)cc1	2	> 50 µM	> 50 µM
CC(C)c1ccc(/C=C(\C#N)c2nc3ccccc3[nH]2)cc1	< 1	> 50 µM	> 50 µM
CCN(CC)c1ccc(/C=C(\C#N)c2nc3ccccc3o2)cc1	2	2.38 µM	> 50 µM
CCN(CC)c1ccc(/C=C(\C#N)c2nc3ccccc3[nH]2)c(O)c1	> 3	1.5 µM	> 50 µM
CCN(CC)c1ccc(/C=C(\C#N)c2nc3cc(C(F)(F)F)ccc3[nH]2)cc1	2	1.13 µM	> 50 µM
N#C/C(=C\c1ccc(N2CCCC2)cc1)c1nc2ccccc2[nH]1	< 1	> 50 µM	> 50 µM
CCN(CC)c1ccc(/C=C(\C#N)c2nc3cc(F)ccc3[nH]2)cc1	> 3	> 50 µM	> 50 µM
CCN(CC)c1ccc(/C=C(\C#N)c2nc3cccnc3[nH]2)cc1	2	3.58 µM	> 50 µM
CC(C)N(c1ccc(/C=C(\C#N)c2nc3ccccc3[nH]2)cc1)C(C)C	2	3.3 µM	> 50 µM
CCN(CC)c1ccc(/C=C(\C#N)c2nc3cc(Br)ccc3[nH]2)cc1	2	> 50 µM	> 50 µM
